Values after ≈ are worked out from the molar mass of the structure shown.
Tests used:
HUVEC = experiment: Antiproliferative activity against HUVEC after 72 hrs by using methylene blue staining; type: cell-based; settings: human
Procedure, shortened: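 HUVEC in culture medium with ultraglutamine, gentamicin, 10% heat-inactivated FBS, 37 °C. Harvested in log phase by trypsinization; about 10,000 cells/well. Compounds in DMSO, diluted in DMEM, incubated 72 h at 37 °C, 5% CO2. Cells then glutaraldehyde-fixed, stained with 0.05% methylene blue for 15 min, eluted with 0.33 N HCl, OD 660 nm. GI50 taken at 50% intersection versus untreated control.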

Mycobacterium avium [1] = experiment: Antimycobacterial activity against Mycobacterium avium CNCTC My 330/88 after 21 days by microdilution method; type: functional; settings: CNCTC My 330/88, 504 h
Procedure, shortened: (§1)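 MIC determined by a dilution micromethod. Strains came from the Czech National Collection of Type Cultures, Prague. Compounds were added to the medium as DMSO solutions. Each inoculum was also plated in parallel on Löwenstein–Jensen medium to check its sterility and growth. The M. avium strain is identical with ATCC 25291 and resistant to INH.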

[2] = tested on: Mycobacterium tuberculosis; experiment: Antimycobacterial activity against Mycobacterium tuberculosis CNCTC My 331/88 after 14 days by microdilution method; type: functional; settings: CNCTC My 331/88, 336 h; procedure, shortened: as §1
Mycobacterium kansasii [3] = experiment: Antimycobacterial activity against Mycobacterium kansasii 6509/96 after 14 days by microdilution method; type: functional; settings: 6509/96, 336 h
Procedure, shortened: (§2)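 Dilution micromethod for MIC; compounds added to medium as DMSO solutions. Each strain also inoculated onto Löwenstein–Jensen medium to control inoculum sterility and growth. Strain 6509/96 is a clinical isolate; CNCTC strains from the Czech national type culture collection.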

Mycobacterium kansasii [4] = experiment: Antimycobacterial activity against Mycobacterium kansasii CNCTC My 235/80 after 21 days by microdilution method; type: functional; settings: CNCTC My 235/80, 504 h; procedure, shortened: as §2
[5] = tested on: Mycobacterium tuberculosis; experiment: Antimycobacterial activity against Mycobacterium tuberculosis CNCTC My 331/88 after 21 days by microdilution method; type: functional; settings: CNCTC My 331/88, 504 h; procedure, shortened: as §1
Mycobacterium avium [6] = experiment: Antimycobacterial activity against Mycobacterium avium CNCTC My 330/88 after 14 days by microdilution method; type: functional; settings: CNCTC My 330/88, 336 h; procedure, shortened: as §1
Mycobacterium kansasii [7] = experiment: Antimycobacterial activity against Mycobacterium kansasii CNCTC My 235/80 after 14 days by microdilution method; type: functional; settings: CNCTC My 235/80, 336 h; procedure, shortened: as §2
HeLa = experiment: Cytotoxicity against human HeLa cells after 72 hrs by using methylene blue staining; type: functional, cell-based
Procedure, shortened: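 HeLa cells in RPMI 1640 with supplements, preincubated 48 h without compound. Compound dilutions were then applied to subconfluent monolayers for 72 h at 37 °C, 5% CO2. Cells were glutaraldehyde-fixed, stained with 0.05% methylene blue, eluted with 0.33 N HCl and read at OD 660 nm. CC50 taken at 50% intersection versus negative control.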

K562 = experiment: Antiproliferative activity against human K562 cells after 72 hrs by celltiter-blue assay; type: functional, cell-based
Procedure, shortened: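 K-562 grown in RPMI 1640 with ultraglutamine, gentamicin, 10% heat-inactivated FBS at 37 °C; about 10,000 cells/well. Compounds dissolved in DMSO and diluted in DMEM, incubated 72 h at 37 °C, 5% CO2. Viability read by CellTiter-Blue resazurin reduction. GI50 taken where the dose-response curve crosses 50% of untreated control.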

Mycobacterium kansasii [8] = experiment: Antimycobacterial activity against Mycobacterium kansasii 6509/96 after 21 days by microdilution method; type: functional; settings: 6509/96, 504 h; procedure, shortened: as §2

Row | Structure (SMILES) | Activity (HUVEC) | MIC (Mycobacterium avium [1]) | MIC [2] | MIC (Mycobacterium kansasii [3]) | MIC (Mycobacterium kansasii [4]) | MIC [5] | MIC (Mycobacterium avium [6]) | MIC (Mycobacterium kansasii [7]) | Activity (HeLa) | Activity (K562) | MIC (Mycobacterium kansasii [8])
1 | O=c1oc2ccc(Br)cc2c(=S)n1Cc1ccc(Cl)c(Cl)c1 | Toxic | 8 µM (≈ 3.34 µg/mL) | 2 µM (≈ 0.834 µg/mL) | 16 µM (≈ 6.67 µg/mL) | 16 µM (≈ 6.67 µg/mL) | 4 µM (≈ 1.67 µg/mL) | 8 µM (≈ 3.34 µg/mL) | 16 µM (≈ 6.67 µg/mL) | Toxic | Toxic | 16 µM (≈ 6.67 µg/mL)
2 | O=c1oc2ccc(Br)cc2c(=O)n1Cc1ccccc1 | Toxic | 62.5 µM (≈ 20.8 µg/mL) | 62.5 µM (≈ 20.8 µg/mL) | 62.5 µM (≈ 20.8 µg/mL) | 125 µM (≈ 41.5 µg/mL) | 62.5 µM (≈ 20.8 µg/mL) | 62.5 µM (≈ 20.8 µg/mL) | 62.5 µM (≈ 20.8 µg/mL) | Toxic | Toxic | 125 µM (≈ 41.5 µg/mL)
3 | NNC(=O)c1ccncc1 [ISONIAZID] |  | > 250 µM | 1 µM (≈ 0.137 µg/mL) | 8 µM (≈ 1.1 µg/mL) | > 250 µM | 1 µM (≈ 0.137 µg/mL) | > 250 µM | > 250 µM |  |  | 8 µM (≈ 1.1 µg/mL)
4 | O=c1oc2ccc(Br)cc2c(=S)n1Cc1ccccc1 | Toxic | 8 µM (≈ 2.79 µg/mL) | 1 µM (≈ 0.348 µg/mL) | 4 µM (≈ 1.39 µg/mL) | 8 µM (≈ 2.79 µg/mL) | 2 µM (≈ 0.696 µg/mL) | 8 µM (≈ 2.79 µg/mL) | 8 µM (≈ 2.79 µg/mL) | Toxic | Toxic | 8 µM (≈ 2.79 µg/mL)
5 | O=c1oc2ccc(Cl)cc2c(=S)n1Cc1ccc(F)cc1 | Toxic | 4 µM (≈ 1.29 µg/mL) | 1 µM (≈ 0.322 µg/mL) | 4 µM (≈ 1.29 µg/mL) | 8 µM (≈ 2.57 µg/mL) | 1 µM (≈ 0.322 µg/mL) | 4 µM (≈ 1.29 µg/mL) | 4 µM (≈ 1.29 µg/mL) | Toxic | Toxic | 4 µM (≈ 1.29 µg/mL)
6 | S=c1oc2ccccc2c(=S)n1Cc1ccccc1 |  | 1 µM (≈ 0.285 µg/mL) | 1 µM (≈ 0.285 µg/mL) | 1 µM (≈ 0.285 µg/mL) | 2 µM (≈ 0.571 µg/mL) | 1 µM (≈ 0.285 µg/mL) | 1 µM (≈ 0.285 µg/mL) | 2 µM (≈ 0.571 µg/mL) |  |  | 2 µM (≈ 0.571 µg/mL)
7 | Cc1ccc2oc(=O)n(Cc3ccccc3)c(=O)c2c1 | Toxic | 62.5 µM (≈ 16.7 µg/mL) | 32 µM (≈ 8.55 µg/mL) | 62.5 µM (≈ 16.7 µg/mL) | 62.5 µM (≈ 16.7 µg/mL) | 62.5 µM (≈ 16.7 µg/mL) | 32 µM (≈ 8.55 µg/mL) | 62.5 µM (≈ 16.7 µg/mL) | Toxic | Toxic | 125 µM (≈ 33.4 µg/mL)
8 | O=c1oc2c(Cl)cc(Cl)cc2c(=S)n1Cc1ccc(Cl)c(Cl)c1 | Toxic | 4 µM (≈ 1.63 µg/mL) | 2 µM (≈ 0.814 µg/mL) | 16 µM (≈ 6.51 µg/mL) | 16 µM (≈ 6.51 µg/mL) | 2 µM (≈ 0.814 µg/mL) | 4 µM (≈ 1.63 µg/mL) | 16 µM (≈ 6.51 µg/mL) | Toxic | Toxic | 16 µM (≈ 6.51 µg/mL)
9 | Fc1ccc(Cn2c(=S)oc3ccc(Cl)cc3c2=S)cc1 |  | 16 µM (≈ 5.41 µg/mL) | 1 µM (≈ 0.338 µg/mL) | 8 µM (≈ 2.7 µg/mL) | 16 µM (≈ 5.41 µg/mL) | 2 µM (≈ 0.676 µg/mL) | 8 µM (≈ 2.7 µg/mL) | 8 µM (≈ 2.7 µg/mL) |  |  | 16 µM (≈ 5.41 µg/mL)
10 | O=c1oc2ccccc2c(=O)n1Cc1ccccc1 | Toxic | 62.5 µM (≈ 15.8 µg/mL) | 32 µM (≈ 8.1 µg/mL) | 62.5 µM (≈ 15.8 µg/mL) | 62.5 µM (≈ 15.8 µg/mL) | 32 µM (≈ 8.1 µg/mL) | 32 µM (≈ 8.1 µg/mL) | 62.5 µM (≈ 15.8 µg/mL) | Toxic | Toxic | 62.5 µM (≈ 15.8 µg/mL)
11 | S=c1oc2ccc(Br)cc2c(=S)n1Cc1ccccc1 |  | 8 µM (≈ 2.91 µg/mL) | 1 µM (≈ 0.364 µg/mL) | 4 µM (≈ 1.46 µg/mL) | 8 µM (≈ 2.91 µg/mL) | 2 µM (≈ 0.729 µg/mL) | 8 µM (≈ 2.91 µg/mL) | 8 µM (≈ 2.91 µg/mL) |  |  | 8 µM (≈ 2.91 µg/mL)
12 | S=c1oc2ccc(Br)cc2c(=S)n1Cc1ccc(Cl)c(Cl)c1 |  | 16 µM (≈ 6.93 µg/mL) | 4 µM (≈ 1.73 µg/mL) | 16 µM (≈ 6.93 µg/mL) | 32 µM (≈ 13.9 µg/mL) | 8 µM (≈ 3.47 µg/mL) | 16 µM (≈ 6.93 µg/mL) | 16 µM (≈ 6.93 µg/mL) |  |  | 32 µM (≈ 13.9 µg/mL)
13 | O=c1oc2ccc(Cl)cc2c(=S)n1Cc1ccc(Cl)c(Cl)c1 | Toxic | 62.5 µM (≈ 23.3 µg/mL) | 32 µM (≈ 11.9 µg/mL) | 62.5 µM (≈ 23.3 µg/mL) | 62.5 µM (≈ 23.3 µg/mL) | 32 µM (≈ 11.9 µg/mL) | 62.5 µM (≈ 23.3 µg/mL) | 62.5 µM (≈ 23.3 µg/mL) | Toxic | Toxic | 62.5 µM (≈ 23.3 µg/mL)

Reference: ChEMBL document CHEMBL1177835, “A note to the biological activity of benzoxazine derivatives containing the thioxo group” (Eur J Med Chem, 2010)
